Assay results reported in ChEMBL document CHEMBL1140150, “Identification of a nonbasic, nitrile-containing cathepsin K inhibitor (MK-1256) that is efficacious in a monkey model of osteoporosis” (J Med Chem, 2008).

Legend:
[1] = tested on: Canis familiaris; assay: Volume of distribution in dog at 5 mL/kg, po; type: ADME, organism-based, Canis lupus familiaris; conditions: in vivo
How it was run: (§1)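 Oral suspensions were given to overnight-fasted animals in the morning, at 10 mL/kg in rats, 5 mL/kg in dogs and 1 mL/kg in monkeys. Intravenous dosing was 1 mL/kg in all species. Plasma was sampled at intervals and analyzed by LC-MS after protein precipitation with 1.5 volumes acetonitrile and centrifugation.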

[2] = molecular target: T1, Cathepsin K (Oryctolagus cuniculus, UniProt P43236); assay: Inhibition of rabbit cathepsin K
T1 sequence (P43236 whole entry): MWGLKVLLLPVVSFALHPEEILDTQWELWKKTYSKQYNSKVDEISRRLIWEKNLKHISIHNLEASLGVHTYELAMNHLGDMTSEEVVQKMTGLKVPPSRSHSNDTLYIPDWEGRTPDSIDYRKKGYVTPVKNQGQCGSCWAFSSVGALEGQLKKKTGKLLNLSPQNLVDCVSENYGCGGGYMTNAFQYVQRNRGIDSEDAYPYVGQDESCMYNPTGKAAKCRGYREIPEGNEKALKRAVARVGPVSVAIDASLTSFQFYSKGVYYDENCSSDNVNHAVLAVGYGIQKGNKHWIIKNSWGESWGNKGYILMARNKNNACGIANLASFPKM

[3] = Selectivity for rabbit cathepsin K over human cathepsin F
[4] = Clearance in rat at 10 mL/kg, po; type: ADME, organism-based; conditions: in vivo; how it was run: as §1
[5] = tested on: Rattus norvegicus; assay: Volume of distribution in rat at 10 mL/kg, po; type: ADME, organism-based; conditions: in vivo; how it was run: as §1
[6] = Inhibition of humanized rabbit cathepsin K Tyr61Asp and Val157Leu mutant; set-up: species or system Homo sapiens
[7] = Bone resorption shift, ratio of IC50 for inhibition of bone resorption in rabbit bone to IC50 for rabbit cathepsin K; type: functional, Oryctolagus cuniculus
How it was run: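 Bone resorption shift is the rabbit bone resorption IC50 divided by the rabbit Cat K IC50.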

[8] = Selectivity for rabbit cathepsin K over human cathepsin C
[9] = Half life in dog at 5 mL/kg, po; type: ADME, organism-based, Canis lupus familiaris; conditions: in vivo; how it was run: as §1
[10] = Selectivity for rabbit cathepsin K over human cathepsin S
How it was run: (§2)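 Counterscreens used human Cat B and Cat S. Selectivity is expressed against humanized rabbit Cat K.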

[11] = Selectivity for rabbit cathepsin K over human cathepsin V
[12] = Selectivity for rabbit cathepsin K over human cathepsin Z
[13] = Clearance in dog at 5 mL/kg, po; type: ADME, organism-based, Canis lupus familiaris; conditions: in vivo; how it was run: as §1
[14] = Inhibition of bone resorption in rabbit bone; type: functional, tissue-based, Oryctolagus cuniculus, Bone element
[15] = Selectivity for rabbit cathepsin K over human cathepsin H
[16] = Oral bioavailability in dog at 5 mL/kg; type: ADME, organism-based, Canis lupus familiaris; conditions: in vivo; how it was run: as §1
[17] = Selectivity for rabbit cathepsin K over human cathepsin B; how it was run: as §2
[18] = Oral bioavailability in rat at 10 mL/kg; type: ADME, organism-based; conditions: in vivo; how it was run: as §1
[19] = Half life in rat at 10 mL/kg, po; type: ADME, organism-based; conditions: in vivo; how it was run: as §1
[20] = Clearance in rhesus monkey at 1 mL/kg, po; type: ADME, organism-based, Macaca mulatta; conditions: in vivo; how it was run: as §1
[21] = Metabolic stability in po dosed rat assessed as drug recovery after 96 hrs; type: ADME, organism-based; conditions: in vivo
How it was run: (§3)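 Radiolabeled compound was given orally to bile-cannulated rats. Radioactivity was recovered from bile, urine and feces over 96 h and expressed as percent of dosed radioactivity.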

[22] = tested on: Rhesus monkey; assay: Inhibition of bone resorption in ovariectomized monkey model of osteoporosis assessed as reduction of urinary-N-telopeptide fragment level at 1 mg/kg, po qd for 1 week; type: functional, Macaca mulatta, Urine; set-up: scale not given: the % may be the effect or the level left
How it was run: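 Adult ovariectomized rhesus monkeys given drug or vehicle orally once daily at 1 mpk for 1 week. Bone resorption was followed by urinary N-telopeptide (NTx) normalized to creatinine (nM/mM), and the value is the mean reduction versus vehicle-treated animals.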

[23] = tested on: Rhesus monkey; assay: Inhibition of bone resorption in ovariectomized monkey model of osteoporosis assessed as reduction of urinary-N-telopeptide fragment level at 1 mg/kg administered once daily; set-up: scale not given: the % may be the effect or the level left
[24] = Drug level in ovariectomized monkey model of osteoporosis at 1 mg/kg, po qd for 1 week measured after 24 hrs of last dose; type: ADME, organism-based, Macaca mulatta; set-up: dose 1 mg/kg, route oral; conditions: female, rhesus monkey, in vivo, read-out: Drug uptake
How it was run: (§4)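 Adult ovariectomized rhesus monkeys dosed orally once daily at 1 mpk for 1 week, dosing volume 1 mL/kg, fasted overnight before morning dosing. Plasma drug levels were taken on the final day of dosing and analyzed by LC-MS after protein precipitation with 1.5 volumes acetonitrile and centrifugation.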

[25] = Metabolic stability in po dosed rat urine assessed as drug recovery after 96 hrs; type: ADME, organism-based; conditions: read-out: Stability; how it was run: as §3
[26] = Inhibition of bone resorption in rhesus monkey bone; type: functional, tissue-based, Macaca mulatta, Bone element
[27] = tested on: Rattus norvegicus; assay: Metabolic stability in po dosed rat assessed as (1R,2R)-5,5-dichloro-N-(1-cyanocyclopropyl)-2-(4-(4-(methylsulfonyl)phenyl)-1H-pyrazol-3-yl)cyclohexanecarboxamide level after 96 hrs; type: ADME, organism-based; conditions: in vivo
[28] = tested on: Rhesus monkey; assay: Volume of distribution in rhesus monkey at 1 mL/kg, po; type: ADME, organism-based, Macaca mulatta; conditions: in vivo; how it was run: as §1
[29] = Metabolic stability in po dosed rat bile assessed as drug recovery after 96 hrs; type: ADME, organism-based; conditions: read-out: Stability; how it was run: as §3
[30] = Oral bioavailability in rhesus monkey at 1 mL/kg; type: ADME, organism-based, Macaca mulatta; conditions: in vivo; how it was run: as §1
[31] = species on record: Homo sapiens; assay: Inhibition of humanized rabbit cathepsin K Tyr61Asp and Val157Leu mutant in presence of 0.2 uM citrate buffer at 0.12 uM
How it was run: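 Reversibility test: a 1:1 mixture of humanized rabbit Cat K and inhibitor (0.12 µM) was preincubated 15 min, then diluted 500-fold into substrate-containing buffer (0.2 µM citrate). Recovery of enzyme activity was followed over time against a control incubation, giving a recovery half-time.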

[32] = AUC in ovariectomized monkey model of osteoporosis at 1 mg/kg, po qd for 1 week; type: ADME, organism-based, Macaca mulatta; set-up: dose 1 mg/kg, route oral; conditions: female, rhesus monkey, in vivo; how it was run: as §4
[33] = Half life in rhesus monkey at 1 mL/kg, po; type: ADME, organism-based, Macaca mulatta; conditions: in vivo; how it was run: as §1
[34] = Metabolic stability in po dosed rat feces assessed as drug recovery after 96 hrs; type: ADME, organism-based; conditions: faeces, read-out: Stability; how it was run: as §3
[35] = Tmax in ovariectomized monkey model of osteoporosis at 1 mg/kg, po qd for 1 week; type: ADME, organism-based, Macaca mulatta; set-up: dose 1 mg/kg, route oral; conditions: female, rhesus monkey, in vivo; how it was run: as §4
[36] = Cmax in ovariectomized monkey model of osteoporosis at 1 mg/kg, po qd for 1 week; type: ADME, organism-based, Macaca mulatta; set-up: dose 1 mg/kg, route oral; conditions: female, rhesus monkey, in vivo; how it was run: as §4
[37] = Protein binding in human plasma by ultracentrifugation; type: ADME, cell-free; conditions: read-out: PPB (converted)
[38] = Protein binding in rat plasma by ultracentrifugation; type: ADME, cell-free; conditions: read-out: PPB (converted)
[39] = Protein binding in rabbit plasma by ultracentrifugation; type: ADME, cell-free, Oryctolagus cuniculus; conditions: read-out: PPB (converted)

Row | SMILES | Vdss [1] [L/kg] | IC50 [2] [nM] | Selectivity ratio [3] | CL/F [4] [mL/min/kg] | Vdss [5] [L/kg] | IC50 [6] [nM] | Selectivity ratio [8] | half-life [9] [h] | Selectivity ratio [10] | Selectivity ratio [11] | Selectivity ratio [12] | CL/F [13] [mL/min/kg] | IC50 [14] [nM] | Selectivity ratio [15] | bioavailability [16] [%] | Selectivity ratio [17] | bioavailability [18] [%] | half-life [19] [h] | Ratio IC50 [7] | also measured
1 | CSc1ccc(-c2ccccc2[C@@H]2CCC(F)(F)C[C@H]2C(=O)NCC#N)cc1 | – | – | – | – | – | 0.28 | – | – | 940 | – | – | – | 16 | – | – | > 36000 | – | – | 53 | fraction unbound [37]: 0.15; fraction unbound [38]: 0.15; fraction unbound [39]: 0.15
2 | CSc1ccc(-c2cn(C)nc2[C@@H]2CCC(F)(F)C[C@H]2C(=O)NCC#N)cc1 (racemic) | – | 0.41 | – | – | – | 0.37 | – | – | 490 | – | – | – | 41 | – | – | 9500 | – | – | 100 | –

More lines, main results first:

Row | Vdss [1] [L/kg] | IC50 [2] [nM] | Selectivity ratio [3] | CL/F [4] [mL/min/kg] | Vdss [5] [L/kg] | IC50 [6] [nM] | Selectivity ratio [8] | half-life [9] [h] | Selectivity ratio [10] | Selectivity ratio [11] | Selectivity ratio [12] | CL/F [13] [mL/min/kg] | IC50 [14] [nM] | Selectivity ratio [15] | bioavailability [16] [%] | Selectivity ratio [17] | bioavailability [18] [%] | half-life [19] [h] | SMILES | Ratio IC50 [7] | also measured
3 | 1.2 | 9.3 | 110 | 14 | 3.2 | 0.69 | 6000 | 7.8 | 7100 | 1100 | 1700 | 1.8 | 51 | > 140000 | 31 | > 14000 | 25 | 4.4 | CS(=O)(=O)c1ccc(-c2cn(CC(F)(F)F)nc2[C@@H]2CCC(F)(F)C[C@H]2C(=O)NC2(C#N)CC2)cc1 | 6 | –
4 | 2.1 | 6.1 | 110 | 7.8 | 2.8 | 0.62 | 6000 | 34 | 4300 | 1100 | 1700 | 1.4 | 50 | > 140000 | 60 | > 16000 | 105 | 4.4 | CS(=O)(=O)c1ccc(-c2cn(CC(F)(F)F)nc2[C@@H]2CCC(Cl)(Cl)C[C@H]2C(=O)NC2(C#N)CC2)cc1 | 8 | CL/F [20]: 5 mL/min/kg; dose excreted at 96 h [21]: 92%; Activity [22]: 72%; Activity [23]: 76%; concentration at 24 h [24]: 80 nM; dose excreted at 96 h [25]: 18%; IC50 [26]: 2 nM; Activity [27]: 0.1%; Vdss [28]: 3.4 L/kg; dose excreted at 96 h [29]: 16%; bioavailability [30]: 104%; inhibition [31]: > 99%; AUC at 168 h [32]: 4.2 µM·h; half-life [33]: 13 h; dose excreted at 96 h [34]: 58%; Tmax [35]: 4 h; Cmax [36]: 400 nM
5 | – | 4.5 | – | – | – | 0.81 | – | – | 1200 | – | – | – | 35 | – | – | 4400 | – | – | Cn1cc(-c2ccc(S(C)(=O)=O)cc2)c([C@@H]2CCC(F)(F)C[C@H]2C(=O)NC2(C#N)CC2)n1 | 8 | –
6 | – | 18.6 | – | – | – | 1.8 | – | – | 2300 | – | – | – | 120 | – | – | 2900 | – | – | CS(=O)(=O)c1ccc(-c2c[nH]nc2[C@@H]2CCC(F)(F)C[C@H]2C(=O)NC2(C#N)CC2)cc1 | 7 | –
